The values that follow come from paper PMC3172994 (Biochemistry, 2011).

Assay [1] concerns the target thrombin. Particulars: cited from earlier work.
Assay [2] has as its target T1, human α-thrombin (Homo sapiens, UniProt P00734). Put plainly: PABA fluorescence titration of SOS binding to human thrombin. Particulars: for ΔG° / ΔFMAX / Kd: pH 7.4, 25 °C; for ΔFMAX: PABA fluorescence λEM 370 nm; for Kd: read-out: KD,OBS.
Assay [3] concerns the target T1, human α-thrombin. The format is biochemical. The method, boiled down:
(§1)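 Purified α-thrombin with the test compound in 20 mM phosphate or Tris, pH 7.4, 150 mM NaCl, 0.1 mM EDTA or CaCl₂, 0.1% PEG 8000. Cuvette format: 5 nM enzyme, 50 μM Spectrozyme TH, room temperature. Plate format: 12.5 nM enzyme, 10 min preincubation at 25 °C. Initial A405 rate taken as activity relative to a no-compound control. A logistic fit gave IC50, Hill slope and maximal inhibition (from Y0, YM).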

The target of another assay is BT (bovine thrombin) (Bos taurus, UniProt P00735). Type of assay: biochemical. Particulars: not shown. The method, boiled down:
as §1

Assay [4] has as its target HT cleavage of human fibrinogen (Homo sapiens, UniProt P00734). Put plainly: Turbidimetric assay of thrombin cleavage of fibrinogen. The format is biochemical. As to conditions: 0.7 - 1.8 mM SOS, turbidity at 600 nm.
Assay [5] concerns thrombin. Particulars: cited from earlier work. This is another data set of the same source.
Setting [6] is: pH 7.4, I = 0.15, 25 °C, Spectrozyme TH.

Each structure is given as a SMILES string. Values joined by “and” are separate entries in the source; they are usually repeats but may differ in a detail not shown here. Equal entries are not always repeated. Where two headings read alike, the source gives them in different places.

A word on the Kd: it is the free concentration of one partner at which half of the binding sites on the other are occupied at equilibrium, for simple one-to-one binding. The term Hill slope denotes a measure of the steepness of the concentration-response curve. As a reminder, the IC50 is the point on the concentration scale where inhibition reaches its midpoint.

Turning to `N=C(N)c1ccc(N)cc1` [PABA, p-aminobenzamidine], the equilibrium dissociation constant (Kd) on thrombin [1] is 60 to 80 µM.

With `O=S(=O)(O)OC[C@H]1O[C@@](COS(=O)(=O)O)(O[C@H]2O[C@H](COS(=O)(=O)O)[C@@H](OS(=O)(=O)O)[C@H](OS(=O)(=O)O)[C@H]2OS(=O)(=O)O)[C@@H](OS(=O)(=O)O)[C@@H]1OS(=O)(=O)O` [SOS, Sucrose octasulfate], on human α-thrombin [2], the “contribution due to non-ionic forces” value was found to be 2.4 kcal/mol. The “maximal decrease in fluorescence at 370 nm” value on human α-thrombin [2] (20 mM sodium phosphate, pH 7.4, 50 mM NaCl) is reported as “approximately 5%”. For the same molecule, the results for the “ΔG°” value at human α-thrombin [2] (50 mM NaCl), on human α-thrombin [2] (150 mM NaCl) and on human α-thrombin [2] (250 mM NaCl) were 7.9 ± 0.1 kcal/mol, 6.4 ± 0.2 kcal/mol and 5.2 ± 0.2 kcal/mol, respectively. In addition, the figures for the ΔFMAX at human α-thrombin [2] (50 mM NaCl), on human α-thrombin [2] (150 mM NaCl) and on human α-thrombin [2] (250 mM NaCl) were −4.8±0.1%, −6.4±0.3% and −9.2±0.6%, respectively. Further, the “non-ionic contribution relative to heparin - HT complex” value at human α-thrombin [2] (SOS - HT vs heparin - HT) is given as “approximately 12.5 fold”. Also, the “slope of logKD,OBS vs log[Na+]” value on human α-thrombin [2] (pH 7.4) was determined as 3.8 ± 0.5. Besides, at human α-thrombin [2] (pH 7.4, I 0.15), the “contribution of non-ionic forces, share of total binding energy” value is given as “approximately 35%”. Also, the ionic binding energy on human α-thrombin [2] (pH 7.4, I = 0.15, 25 °C) was determined as 4.5 kcal/mol. For the same molecule, the dissociation constant Kd was ~1.4 µM and 1.4 µM on human α-thrombin [2] (50 mM NaCl, I = 0.085); 22 ± 4 µM on human α-thrombin [2] (150 mM NaCl); 149 ± 25 µM on human α-thrombin [2] (250 mM NaCl). For the same molecule, the “maximal inhibition of Spectrozyme TH hydrolysis” value at human α-thrombin [3] (HT, from Y0 and YM of equation 3) is 13.5 ± 0.2%; on BT (bovine thrombin), 20 ± 2.0%. In addition, the Hill slope at human α-thrombin [3] (setting [6]) was found to be 1.5 ± 0.5. The molecule also gave an IC50 against human α-thrombin [3] (setting [6]) of 4.5 ± 1.1 µM. Besides, the “effect on fibrinogen cleavage profile” value in assay [4] is “gradual increase in the lag time of cleavage”. The “inhibition of thrombin hydrolysis of CBS31.39” value in the assay with thrombin [5] was not above 10%.
